Measurements published in ChEMBL document CHEMBL5143652, “Quinazolinones as allosteric fourth-generation EGFR inhibitors for the treatment of NSCLC” (Bioorg Med Chem Lett, 2022).
Activity calls are given as the source filed them. The rule behind the calls is not given here.

Experiments:
[1] = AUC (0 to 8 hrs) in mouse at 3 mg/kg, iv or 20 mg/kg, po; assay type: ADME, organism-based; set-up: dose 3 mg/kg, route iv; conditions: in vivo
[2] = Half life in mouse at 3 mg/kg, iv; assay type: ADME, organism-based; conditions: in vivo
[3] = molecular target: Epidermal growth factor receptor (Homo sapiens, UniProt P00533, L858R/T790M); test: biochemical
[4] = Volume of distribution at steady state in mouse at 3 mg/kg, iv or 20 mg/kg, po; assay type: ADME, organism-based; conditions: in vivo, read-out: Vdss
BaF3 [5] = test: Antiproliferative activity against mouse BaF3 cells harboring EGFR L858R/T790M double mutant assessed as inhibition of cell growth; assay type: functional, cell-based
Procedure, shortened: (§1)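 Ba/F3 proliferation assay with the compound alone (single-agent readout, no cetuximab). Cellular IC50 is reported in μM.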

[6] = Clearance in mouse at 3 mg/kg, iv; assay type: ADME, organism-based; conditions: in vivo
BaF3 [7] = test: Antiproliferative activity against mouse BaF3 cells harboring EGFR L858R/T790M double mutant assessed as inhibition of cell growth in presence of cetuximab; assay type: functional, cell-based
Procedure, shortened: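 Ba/F3 proliferation assay, second readout: cells co-treated with cetuximab to prevent EGFR dimer formation. Cellular IC50 is reported in μM.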

[8] = Oral bioavailability in mouse at 20 mg/kg; assay type: ADME, organism-based; conditions: in vivo
BaF3 [9] = test: Antiproliferative activity against mouse BaF3 cells harboring EGFR L858R/T790M/C797S triple mutant assessed as inhibition of cell growth; assay type: functional, cell-based; procedure, shortened: as §1
[10] = Half life in rat at 1 mg/kg, iv; assay type: ADME, organism-based; conditions: in vivo
[11] = Clearance in rat at 1 mg/kg, iv; assay type: ADME, organism-based; conditions: in vivo
NCI-H1975 [12] = test: Antitumor activity against human NCI-H1975 cells harboring EGFR L858R/T790M mutant xenografted in rat assessed as slower regrowth of tumor at 50 mg/kg, po administered once daily for 20 days and measured on 35 day
NCI-H1975 [13] = test: Antitumor activity against human NCI-H1975 cells harboring EGFR L858R/T790M mutant xenografted in rat assessed as tumor growth inhibition at 50 mg/kg, po administered once daily for 20 days and measured on 35 day; assay type: functional, organism-based
NCI-H1975 [14] = test: Antitumor activity against human NCI-H1975 cells harboring EGFR L858R/T790M mutant xenografted in rat assessed as slower regrowth of tumor at 50 mg/kg, po administered once daily for 20 days and measured on 35 day; assay type: functional, organism-based
NCI-H1975 [15] = test: Antitumor activity against human NCI-H1975 cells harboring EGFR L858R/T790M mutant xenografted in rat assessed as tumor growth inhibition at 25 mg/kg, po administered once daily for 20 days and measured on 35 day; assay type: functional, organism-based
[16] = Oral bioavailability in rat at 10 mg/kg; assay type: ADME, organism-based; conditions: in vivo

Chain of Epidermal growth factor receptor (P00533 25-1210 T790M/L858R limits assumed): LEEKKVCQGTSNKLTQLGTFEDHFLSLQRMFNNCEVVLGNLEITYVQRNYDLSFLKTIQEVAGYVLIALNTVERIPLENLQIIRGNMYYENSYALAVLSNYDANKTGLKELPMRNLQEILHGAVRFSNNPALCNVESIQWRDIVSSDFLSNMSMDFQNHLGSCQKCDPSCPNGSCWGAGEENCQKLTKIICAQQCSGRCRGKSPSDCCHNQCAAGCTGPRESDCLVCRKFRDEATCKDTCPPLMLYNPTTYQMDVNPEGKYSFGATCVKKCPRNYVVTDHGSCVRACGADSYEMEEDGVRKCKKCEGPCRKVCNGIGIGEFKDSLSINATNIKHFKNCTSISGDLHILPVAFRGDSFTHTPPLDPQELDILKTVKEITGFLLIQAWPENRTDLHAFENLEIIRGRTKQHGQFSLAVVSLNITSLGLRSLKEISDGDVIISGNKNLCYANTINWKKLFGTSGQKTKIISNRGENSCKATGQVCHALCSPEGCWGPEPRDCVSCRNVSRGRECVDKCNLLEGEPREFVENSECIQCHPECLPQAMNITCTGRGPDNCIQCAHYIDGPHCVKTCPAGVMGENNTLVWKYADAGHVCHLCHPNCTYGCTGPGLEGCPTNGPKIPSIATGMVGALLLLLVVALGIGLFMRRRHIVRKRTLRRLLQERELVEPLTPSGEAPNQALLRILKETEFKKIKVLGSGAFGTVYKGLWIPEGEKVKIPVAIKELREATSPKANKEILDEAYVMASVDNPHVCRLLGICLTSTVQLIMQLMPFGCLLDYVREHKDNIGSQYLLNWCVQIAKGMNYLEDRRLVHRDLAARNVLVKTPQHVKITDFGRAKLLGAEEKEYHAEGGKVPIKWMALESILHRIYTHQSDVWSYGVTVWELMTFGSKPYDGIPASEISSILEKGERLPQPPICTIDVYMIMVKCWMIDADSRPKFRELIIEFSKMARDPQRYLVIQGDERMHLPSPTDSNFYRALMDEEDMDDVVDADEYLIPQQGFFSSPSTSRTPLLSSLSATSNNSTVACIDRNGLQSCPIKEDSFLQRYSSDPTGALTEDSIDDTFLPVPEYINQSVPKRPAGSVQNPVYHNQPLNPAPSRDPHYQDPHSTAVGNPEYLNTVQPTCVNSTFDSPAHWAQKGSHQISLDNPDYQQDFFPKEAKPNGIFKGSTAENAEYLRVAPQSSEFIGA

Row | SMILES | IC50 [3] [nM] | IC50 (BaF3 [5]) [nM] | IC50 (BaF3 [7]) [nM] | IC50 (BaF3 [9]) [nM] | further results
1 | CN1CCN(c2ccc(-c3ccc4c(c3)C(=O)N(C(C(=O)Nc3nccs3)c3cc(F)ccc3O)C4)cc2)CC1 (configuration not stated) | 0.3 | 490 | 6 | – | AUC(0-t) [1]: 1350 ng·h/mL; half-life [2]: 2.8 h; Vd [4]: 1.8 L/kg; clearance [6]: 10.3 mL/min/kg; F [8]: 2%
2 | O=C(Nc1nccs1)C(c1cc(F)ccc1O)N1Cc2ccc(-c3ccc(N4CCNCC4)cc3)cc2C1=O (configuration not stated) | – | 610 | 21 | – | AUC(0-t) [1]: 2520 ng·h/mL; half-life [2]: 3 h; Vd [4]: 0.6 L/kg; clearance [6]: 5 mL/min/kg
3 | CN1CCC(c2ccc(-c3ccc4c(c3)C(=O)N(C(C(=O)Nc3nccs3)c3cc(F)ccc3O)C4)cc2)CC1 (configuration not stated) | 0.1 | 50 | 6 | – | AUC(0-t) [1]: 2400 ng·h/mL; half-life [2]: 2.3 h; Vd [4]: 2.5 L/kg; clearance [6]: 15.7 mL/min/kg; F [8]: 15%
4 | CN1CCN(c2ccc(-c3ccc4c(c3)C(=O)N(C(C(=O)Nc3nccs3)c3cccc(F)c3)C4)cc2)CC1 (configuration not stated) | 1.8 | 1990 | – | – | –
5 | CN1CCN(c2ccc(-c3ccc4c(c3)C(=O)N(C(C(=O)Nc3nccs3)c3ccccc3)C4)cc2)CC1 (configuration not stated) | 0.9 | 2560 | 43 | – | –
6 | CN1CCC(c2ccc(-c3cc4c(=O)n(C(C(=O)Nc5nccs5)c5ccccc5)cnc4cc3F)cc2)CC1 (configuration not stated) | 1.4 | 3000 | 73 | 280 | –
7 | CN1CCN(c2ccc(-c3ccc4ccn(C(C(=O)Nc5nccs5)c5ccccc5)c(=O)c4c3)cc2)CC1 (configuration not stated) | – | 1850 | – | – | –
8 | CN1CCC(c2ccc(-c3ccc4c(c3)C(=O)N(C(C(=O)Nc3nccs3)c3cccc(F)c3)C4)cc2)CC1 (configuration not stated) | 0.2 | 1070 | 20 | 152 | AUC(0-t) [1]: 1000 ng·h/mL; half-life [2]: 3.1 h; Vd [4]: 2.4 L/kg; clearance [6]: 13.9 mL/min/kg; F [8]: 4%
9 | CN1CCC(c2ccc(-c3ccc4ncn(C(C(=O)Nc5nccs5)c5ccccc5)c(=O)c4c3F)cc2)CC1 (configuration not stated) | – | – | – | – | t1/2 [10]: 3.5 h; clearance [11]: 30 mL/min/kg; Activity (NCI-H1975 [12]): Active; Activity (NCI-H1975 [13]): Active; Activity (NCI-H1975 [14]): Active; Activity (NCI-H1975 [15]): Active; F [16]: 24%
10 | CN1CCC(c2ccc(-c3ccc4ncn(C(C(=O)Nc5nccs5)c5ccccc5)c(=O)c4n3)cc2)CC1 (configuration not stated) | – | 1710 | 16 | 90 | –
11 | CN1CCC(c2ccc(-c3ccc4c(c3)C(=O)N(C(C(=O)Nc3nccs3)c3cccc(F)c3)CC4)cc2)CC1 (configuration not stated) | 3.2 | 1470 | 99 | – | –
12 | CN1CCC(c2ccc(-c3ccc4cnn(C(C(=O)Nc5nccs5)c5ccccc5)c(=O)c4c3)cc2)CC1 (configuration not stated) | – | 1540 | 207 | 440 | –
13 | CN1CCC(c2ccc(-c3ccc4c(c3)CCN(C(C(=O)Nc3nccs3)c3cccc(F)c3)C4=O)cc2)CC1 (configuration not stated) | 2.2 | 1990 | – | – | –
14 | CN1CCC(c2ccc(-c3ccc4c(=O)n(C(C(=O)Nc5nccs5)c5ccccc5)ccc4c3)cc2)CC1 (configuration not stated) | 1.2 | 1280 | 24 | 500 | –
15 | O=C(Nc1nccs1)C(c1cc(F)ccc1O)N1Cc2ccccc2C1=O (configuration not stated) | – | > 10000 | 221 | – | –
16 | CN1CCN(c2ccc(-c3ccc4cnn(C(C(=O)Nc5nccs5)c5ccccc5)c(=O)c4c3)cc2)CC1 (configuration not stated) | 10.3 | 2160 | 380 | – | –
17 | CN1CCC(c2ccc(-c3ccc4c(=O)n(C(C(=O)Nc5nccs5)c5ccccc5)cnc4c3)cc2)CC1 (configuration not stated) | 5.8 | 2430 | 225 | 900 | –
18 | CN1CCC(c2ccc(-c3ccc4c(=O)n(C(C(=O)Nc5nccs5)c5ccccc5)ncc4c3)cc2)CC1 (configuration not stated) | 9.7 | 1240 | – | 990 | –
19 | CN1CCN(c2ccc(-c3ccc4c(c3)C(=O)N(C(C(=O)Nc3nccs3)c3cccc(F)c3)CC4)cc2)CC1 (configuration not stated) | 6.8 | 1600 | 126 | – | –
20 | CN1CCN(c2ccc(-c3ccc4ncn(C(C(=O)Nc5nccs5)c5ccccc5)c(=O)c4c3)cc2)CC1 (configuration not stated) | 0.9 | 2320 | 21 | – | –
21 | CN1CCC(c2ccc(-c3cc(F)c4ncn(C(C(=O)Nc5nccs5)c5ccccc5)c(=O)c4c3)cc2)CC1 (configuration not stated) | – | 810 | 10 | 150 | –
22 | CN1CCN(c2ccc(-c3ccc4c(=O)n(C(C(=O)Nc5nccs5)c5ccccc5)ccc4c3)cc2)CC1 (configuration not stated) | 3.4 | 1270 | 62 | – | –
23 | CN1CCC(c2ccc(-c3ccc4ncn(C(C(=O)Nc5nccs5)c5ccccc5)c(=O)c4c3)cc2)CC1 (configuration not stated) | – | 780 | – | 50 | –
24 | CN1CCN(c2ccc(-c3ccc4c(=O)n(C(C(=O)Nc5nccs5)c5ccccc5)ncc4c3)cc2)CC1 (configuration not stated) | – | 3460 | 1670 | – | –
25 | CN1CCN(c2ccc(-c3ccc4c(=O)n(C(C(=O)Nc5nccs5)c5ccccc5)cnc4c3)cc2)CC1 (configuration not stated) | 3.1 | 2000 | 375 | – | –
26 | CN1CCC(c2ccc(-c3cnc4ncn(C(C(=O)Nc5nccs5)c5ccccc5)c(=O)c4c3)cc2)CC1 (configuration not stated) | 1.9 | 1140 | 23 | 310 | –
27 | CN1CCC(c2ccc(-c3ccc4ccn(C(C(=O)Nc5nccs5)c5ccccc5)c(=O)c4c3)cc2)CC1 (configuration not stated) | 1.8 | 1500 | 70 | 380 | –
